Reference: PubChem BioAssay AID720736 (The Scripps Research Institute Molecular Screening Center, 2013)
The source made the active and inactive calls.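 How the source made its calls: active means growth inhibition of at least 50% in any replicate; inactive means growth inhibition below 50% in every replicate.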

Assay: P. falciparum blood-stage growth inhibition, late-stage follow-up, M18AAP inhibitor project, cell-based, radiolabel, 3D7, RBCs, Set2 (AID 720736)
Conditions: P. falciparum 3D7 in RBCs, 3H-hypoxanthine incorporation, 48 h, at 10 µM, stronger effect = higher value
Procedure, shortened: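 material = P. falciparum 3D7-infected RBCs | medium = hypoxanthine-free RPMI medium with 10% serum | timing = 48 h exposure, 37 °C, 5% O2/5% CO2/90% N2 | measured by = 3H-hypoxanthine uptake by beta counting | evaluation = % growth inhibition versus vehicle-treated parasites, background-subtracted | controls = vehicle-treated parasites and uninfected RBCs | repeats = triplicate wells per compound in one or two runs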

Row | SMILES | growth inhibition (run 1) | growth inhibition (run 2)
1 | CN(CCc1ccc(O)c(O)c1)c1ncnc2ccccc12 | 1% (inactive) | 
2 | CC(C)(CNc1ccnc2ccccc12)c1ccc(O)c(O)c1 | 35% (inactive) | 
3 | COc1ccc(CCNC(=O)c2cc(C)ccc2N)cc1OC | 0% (inactive) | 
4 | CN(CCc1ccc(O)c(O)c1)c1ccncc1 | 3% (inactive) | 13% (inactive)
5 | Oc1ccc(CCCNc2c3c(nc4ccccc24)CCCC3)cc1O | 12% (inactive) | 
6 | Oc1ccc(C2CCCN(c3ccnc4ccccc34)C2)cc1O (stereo unspecified) | 50% | 
7 | COc1cc(Br)c(CCNc2c3c(nc4ccccc24)CCCC3)cc1OC | 96% | 
8 | CN(CCc1ccc(O)c(O)c1)c1ccnc2ccccc12 | 91% | 95%
9 | Cc1cc(N(C)CCc2ccc(O)c(O)c2)c2ccccc2n1 | 6% (inactive) | 
10 | COc1ccc(CCNC2CCN(Cc3ccccc3)CC2)cc1OC | 88% | 93%
11 | COc1ccc(CCNc2ccnc3c(F)cccc23)cc1OC | 26% (inactive) | 
12 | Oc1ccc(CCNc2ccnc3ccccc23)cc1O | 89% | 98%
13 | COc1cc(Br)c(CCNc2ccnc3ccccc23)cc1OC | 90% | 
14 | CCOc1ccc2nccc(N(C)CCc3ccc(OC)c(OC)c3)c2c1 | 15% (inactive) | 
15 | CN(CCc1ccc(O)c(O)c1)c1ccnc2c(F)cccc12 | 3% (inactive) | 
16 | Cc1cccc2c(NCCc3ccc(O)c(O)c3)ccnc12 | 56% | 
17 | Oc1ccc(CCN2CCc3ccccc3C2)cc1O | 52% | 62%
18 | CC(Cc1ccc(O)c(O)c1)Nc1ccnc2ccccc12 (stereo unspecified) | 19% (inactive) | 
19 | Oc1ccc(CCNc2ccc3ccccc3c2)cc1O | 21% (inactive) | 18% (inactive)
20 | COc1ccc(CCN2CCc3ccccc3C2)cc1OC | 0% (inactive) | 3% (inactive)
21 | COc1ccc(CCNc2ccncc2)cc1OC | 6% (inactive) | 12% (inactive)
22 | Cc1cccc2c(N(C)CCc3ccc(O)c(O)c3)ccnc12 | 5% (inactive) | 
23 | Oc1ccc(CCNc2ccnc3cc(Cl)ccc23)cc1O | 92% | 
24 | COc1ccc(CCNc2ncnc3ccccc23)cc1OC | 5% (inactive) | 
25 | CN1CCN(CCCc2ccc(O)c(O)c2)CC1 | 5% (inactive) | 0%
26 | Oc1ccc(C2CCN(c3ccnc4ccccc34)C2)cc1O (stereo unspecified) | 95% | 

Row | SMILES | growth inhibition (run 1) | growth inhibition (run 2)
27 | Oc1ccc(CCNC2CCN(Cc3ccccc3)CC2)cc1O | 90% | 95%
28 | Oc1ccc(CCNc2ccnc3c(F)cccc23)cc1O | 0% (inactive) | 
29 | CCOc1ccc2nccc(NCCc3ccc(OC)c(OC)c3)c2c1 | 72% | 
30 | COc1ccc(CCCN2CCN(C)CC2)cc1OC | 0% (inactive) | 
31 | COc1ccc(CCN2CCN(C)CC2)cc1OC | 0% (inactive) | 5% (inactive)
32 | CCN(CC)Cc1cc(Nc2ccnc3cc(Cl)ccc23)ccc1O | 98% | 
33 | COc1ccc(CCN(C)c2ccnc3ccccc23)cc1OC | 95% | 94%
34 | CN1CCN(CCc2ccc(O)c(O)c2)CC1 | 4% (inactive) | 0% (inactive)
35 | Oc1ccc(CCNc2cncc3ccccc23)cc1O | 38% (inactive) | 27% (inactive)
36 | COc1ccc(C2CCN(c3ccnc4ccccc34)CC2)cc1OC | 1% (inactive) | 
37 | COc1ccc(CCN(C)c2ccnc3c(F)cccc23)cc1OC | 5% (inactive) | 
38 | COc1ccc(CCNc2ccnc3c(C)cccc23)cc1OC | 20% (inactive) | 
39 | COc1ccc(CCN(C)c2ncnc3ccccc23)cc1OC | 3% (inactive) | 
40 | COc1ccc(CCNc2c3c(nc4ccc(C)cc24)CCCC3)cc1OC | 27% (inactive) | 
41 | COc1ccc(CCN(C)c2ccnc3c(C)cccc23)cc1OC | 5% (inactive) | 
42 | CN(CCc1ccc(O)c(O)c1)c1ccnc2cc(Cl)ccc12 | 0% (inactive) | 
43 | COc1ccc(C2CCN(c3ccnc4ccccc34)C2)cc1OC (stereo unspecified) | 94% | 
44 | CN(CCCc1ccc(O)c(O)c1)c1ccnc2ccccc12 | 0% (inactive) | 
45 | COc1ccc(CCNc2ccnc3cc(Cl)ccc23)cc1OC | 69% | 
46 | Oc1ccc(C2CCN(c3ccnc4ccccc34)CC2)cc1O | 76% | 
47 | Oc1cccc(CCNc2ccnc3ccccc23)c1O | 97% | 
48 | COc1ccc(CCN(C)c2ccnc3cc(Cl)ccc23)cc1OC | 97% | 92%
49 | COc1ccc(CCN(C)c2ccncc2)cc1OC | 0% (inactive) | 0% (inactive)
50 | COc1ccc(CCNC2CCN(C)CC2)cc1OC | 0% (inactive) | 0% (inactive)
51 | Cc1nc(NCCc2ccc(O)c(O)c2)c2c3c(sc2n1)CCC3 | 0% (inactive) | 

The remaining lines, values ahead:

Row | growth inhibition (run 1) | growth inhibition (run 2) | SMILES
52 | 95% | 95% | Oc1ccc(CCNc2c3ccccc3nc3ccccc23)cc1
53 | 38% (inactive) | 55% | COc1ccc(CCNc2c3c(nc4ccccc24)CCCC3)cc1OC
54 | 17% (inactive) |  | COc1ccc(CCCN(C)c2c3ccccc3nc3ccccc23)cc1OC
55 | 94% | 99% | Cc1c(OCc2ccccc2)c(=O)ccn1CCNc1c2ccccc2nc2ccccc12
56 | 18% (inactive) |  | CCN(CCc1ccc(OC)c(OC)c1)c1c2ccccc2nc2ccccc12
57 | 95% |  | COc1cc(Br)c(CCNc2c3ccccc3nc3ccccc23)cc1OC
58 | 5% (inactive) |  | CN(CCc1ccc(O)c(O)c1)c1c2ccccc2nc2ccccc12
59 | 47% (inactive) | 57% | Oc1ccc(CCNC(c2ccccc2)c2ccccc2)cc1O
60 | 20% (inactive) |  | CCN(CCc1ccc(O)c(O)c1)c1c2ccccc2nc2ccccc12
61 | 100% | 99% | COc1cccc(CCNc2c3ccccc3nc3ccccc23)c1
62 | 100% | 99% | COc1ccc(CNc2c3ccccc3nc3ccccc23)cc1OC
63 | 0% (inactive) | 3% (inactive) | COc1ccc(CCNc2ccc3ccccc3c2)cc1OC
64 | 98% | 100% | COc1ccc(CCNc2c3ccccc3nc3ccccc23)cc1OC
65 | 88% | 95% | COc1ccc(CCCNc2c3ccccc3nc3ccccc23)cc1OC
66 | 91% | 93% | Oc1ccc(CCCNc2c3ccccc3nc3ccccc23)cc1O
67 | 0% (inactive) |  | COc1ccc(CCNC(c2ccccc2)c2ccccc2)cc1OC
68 | 100% | 99% | NCCNc1c2ccccc2nc2ccccc12
69 | 26% (inactive) |  | COc1ccc(CCNc2cc(C)nc3ccccc23)cc1OC
70 | 100% | 98% | COc1ccc(CCNc2c3ccccc3nc3ccccc23)cc1
71 | 65% | 63% | COc1ccc(CCNc2cncc3ccccc23)cc1OC
72 | 4% (inactive) |  | COc1ccc(CCCNc2c3c(nc4ccccc24)CCCC3)cc1OC
73 | 27% (inactive) | 20% (inactive) | O=C(O)CCCCNc1c2ccccc2nc2ccccc12
74 | 0% (inactive) | 15% (inactive) | O=C(O)CCCNc1c2ccccc2nc2ccccc12
75 | 92% | 84% | O=c1ccn(CCNc2c3ccccc3nc3ccccc23)cc1OCc1ccccc1
76 | 21% (inactive) |  | CN(CCCc1ccc(O)c(O)c1)c1c2ccccc2nc2ccccc12
77 | 9% (inactive) | 20% (inactive) | COc1ccc(CCNc2cccc3ccccc23)cc1OC
78 | 90% | 95% | Oc1ccc(CCNc2c3c(nc4ccccc24)CCCC3)cc1O
79 | 16% (inactive) | 22% (inactive) | Oc1ccc(CCNc2cccc3ccccc23)cc1O
80 |  | 98% | COc1ccc(CCN(C)c2c3ccccc3nc3ccccc23)cc1OC
